Measurements: ChEMBL document CHEMBL2412959, “Investigations on synthesis and structure elucidation of novel [1,2,4]triazolo[1,2-a]pyridazine-1-thiones and their inhibitory activity against inducible nitric oxide synthase” (Bioorg Med Chem, 2013)
Active and inactive are the calls of the source. No cut-off for these calls is given here.

Tests used:
[1] = Chemical stability in DMSO assessed as compound precipitation after several weeks; assay type: physicochemical
[2] = Cytotoxicity against rat RINm5F cells at 39 to 78 uM by MTT assay; assay type: cell-based
How it was run: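 RIN5F rat insulinoma cells, 1×10^5 per well, cytokine-induced and compound-treated as for the NO assay. After supernatant removal, medium was replaced with fresh medium containing MTT (2.5 mg/mL in PBS) for 4 h at 37 °C. Formazan was dissolved in DMSO. Viability is expressed as percent of cytokine-stimulated cells without compound.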

[3] = biological target: Nitric oxide synthase, inducible (Rattus norvegicus, UniProt Q06518); experiment: (§1) Inhibition of iNOS-mediated NO production in IL-1beta/IFNgamma-stimulated rat […] cells by Griess reaction
Sequence of Nitric oxide synthase, inducible (Q06518 whole entry): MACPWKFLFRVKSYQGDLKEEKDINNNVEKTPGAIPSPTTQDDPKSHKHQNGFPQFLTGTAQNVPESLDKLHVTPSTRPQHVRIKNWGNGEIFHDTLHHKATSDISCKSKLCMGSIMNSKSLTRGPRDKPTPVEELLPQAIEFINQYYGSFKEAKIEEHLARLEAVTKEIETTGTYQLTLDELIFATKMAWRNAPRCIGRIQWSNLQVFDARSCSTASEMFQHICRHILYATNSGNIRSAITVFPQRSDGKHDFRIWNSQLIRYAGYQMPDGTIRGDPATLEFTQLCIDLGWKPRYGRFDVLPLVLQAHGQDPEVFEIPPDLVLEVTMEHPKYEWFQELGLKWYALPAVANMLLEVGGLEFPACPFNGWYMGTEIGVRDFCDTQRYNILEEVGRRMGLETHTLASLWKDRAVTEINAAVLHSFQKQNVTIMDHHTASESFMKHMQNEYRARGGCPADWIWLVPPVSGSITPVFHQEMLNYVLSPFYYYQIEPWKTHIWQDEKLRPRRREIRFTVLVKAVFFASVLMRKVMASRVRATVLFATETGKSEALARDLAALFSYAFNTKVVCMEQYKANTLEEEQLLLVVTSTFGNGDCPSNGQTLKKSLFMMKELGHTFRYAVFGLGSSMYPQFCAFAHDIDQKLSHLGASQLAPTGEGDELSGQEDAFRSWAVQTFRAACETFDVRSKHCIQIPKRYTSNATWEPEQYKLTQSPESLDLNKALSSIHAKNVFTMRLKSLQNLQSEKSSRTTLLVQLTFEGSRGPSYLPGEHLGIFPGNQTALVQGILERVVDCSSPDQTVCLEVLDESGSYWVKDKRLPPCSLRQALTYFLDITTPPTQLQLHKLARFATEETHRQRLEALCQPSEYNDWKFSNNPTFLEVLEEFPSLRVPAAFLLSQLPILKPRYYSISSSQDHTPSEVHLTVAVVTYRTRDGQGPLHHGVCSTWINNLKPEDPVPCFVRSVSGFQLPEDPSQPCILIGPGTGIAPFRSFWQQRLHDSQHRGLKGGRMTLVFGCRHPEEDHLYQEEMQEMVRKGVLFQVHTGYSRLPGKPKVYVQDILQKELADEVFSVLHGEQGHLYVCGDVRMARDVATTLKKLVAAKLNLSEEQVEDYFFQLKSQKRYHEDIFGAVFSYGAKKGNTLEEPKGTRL
How it was run: (§2)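 Same cytokine-stimulated RIN5F Griess assay (IL-1β 1 ng/mL, IFN-γ 10 ng/mL; nitrite at 550 nm, nitrite calibration). Concentrations were chosen per compound to span 10–90% inhibition, plus one or two outside this range. IC50 was obtained by linear regression of log concentration versus percent inhibition.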

[4] = biological target: Nitric oxide synthase, inducible (Rattus norvegicus) (UniProt Q06518); experiment: Inhibition of iNOS-mediated NO production in IL-1beta/IFNgamma-stimulated rat […] cells at 39 to 78 uM by Griess reaction
Sequence of Nitric oxide synthase, inducible (Rattus norvegicus) (Q06518 whole entry): as above
How it was run: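 Compounds were added from 62.5 mM DMSO stock at 78 and 39 μM (final 0.5% DMSO). Nitrite in supernatant was measured by Griess reagents, absorbance 550 nm, against a 0–100 μM nitrite standard. Aminoguanidine was the reference on each plate. n = 5–8.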

[5] = biological target: Nitric oxide synthase, inducible (Rattus norvegicus) (UniProt Q06518); experiment: as §1; how it was run: as §2
[6] = Chemical stability in DMSO assessed as compound precipitation after 7 days; assay type: physicochemical; settings: 168 h
[7] = biological target: Nitric oxide synthase, inducible (Rattus norvegicus) (UniProt Q06518); experiment: Ratio of aminoguanidine IC50 to compound IC50 for iNOS-mediated NO production in IL-1beta/IFNgamma-stimulated rat […] cells by Griess reaction

For Oc1ccccc1C1NC(=S)N2CCCCN12 (centres undefined), the Stability [1] was “Unstable”, the Activity [2] was “Non-toxic” and the IC50 [3] was 70 µM.

With N=C(N)NN [PIMAGEDINE] the Activity [2] was “Non-toxic” and the IC50 [3] was 132 µM.

For Cc1ccccc1C1NC(=S)N2CCCCN12 (centres undefined), the Stability [1] was “Unstable”, the Activity [2] was “Non-toxic” and the IC50 [3] was 60.3 µM.

For S=C1NC(c2cccc(Oc3ccccc3)c2)N2CCCCN12 (centres undefined), the Stability [1] was “Unstable”, the Activity [2] was “Non-toxic” and the IC50 [3] was 40.2 µM.

With Oc1cccc(C2NC(=S)N3CCCCN23)c1 (centres undefined) the Stability [1] was “Unstable”, the inhibition [4] was “Active” and the Activity [2] was “Non-toxic”.

With O=[N+]([O-])c1ccc(C2NC(=S)N3CCCCN23)cc1 (centres undefined) the Stability [1] was “Unstable”, the Activity [2] was “Non-toxic” and the IC50 [3] was 13.2 µM.

With S=C1NC(Cc2ccccc2)N2CCCCN12 (centres undefined) the Stability [1] was “Unstable”, the Activity [2] was “Non-toxic” and the inhibition [5] was “inactive”.

For O=[N+]([O-])c1ccccc1C1NC(=S)N2CCCCN12 (centres undefined), the Stability [1] was “Unstable”, the Activity [2] was “Non-toxic” and the IC50 [3] was 24.2 µM.

With Cc1cccc(C2NC(=S)N3CCCCN23)c1 (centres undefined) the Stability [1] was “Unstable”, the inhibition [4] was “Active” and the Activity [2] was “Non-toxic”.

With S=C1NC(c2ccccc2)N2CCCCN12 (centres undefined) the Stability [1] was “Unstable”, the inhibition [4] was “Active” and the Activity [2] was “Non-toxic”.

For O=[N+]([O-])c1ccccc1/C=C/C1NC(=S)N2CCCCN12 (centres undefined), the Stability [6] was “Unstable”, the Ratio IC50 [7] was 10 and the Activity [2] was “Non-toxic”. The IC50 [3] was 9.81 µM.

With S=C1NC(c2ccccc2Cl)N2CCCCN12 (centres undefined) the Stability [1] was “Unstable”, the Activity [2] was “Non-toxic” and the IC50 [3] was 63 µM.

In the case of Cc1ccc(C2NC(=S)N3CCCCN23)cc1 (centres undefined), the Stability [1] is reported as “Unstable”, the Activity [2] is reported as “Non-toxic” and the IC50 [3] is reported as 53.2 µM.

With Oc1ccc(C2NC(=S)N3CCCCN23)cc1 (centres undefined) the Stability [1] was “Unstable”, the inhibition [4] was “Active” and the Activity [2] was “Non-toxic”.

With S=C1NC(/C=C/c2ccccc2)N2CCCCN12 (centres undefined) the Stability [6] was “Unstable”, the Activity [2] was “Non-toxic” and the IC50 [3] was 29.9 µM.

With S=C1NC(c2cccc(Cl)c2)N2CCCCN12 (centres undefined) the Stability [1] was “Unstable”, the inhibition [4] was “Active” and the Activity [2] was “Non-toxic”.

For CN(C)c1ccc(C2NC(=S)N3CCCCN23)cc1 (centres undefined), the Stability [1] was “Unstable”, the Ratio IC50 [7] was 2 and the Activity [2] was “Non-toxic”. For the same compound, the IC50 [3] was 101 µM.

For S=C1NC(c2ccc(Cl)cc2)N2CCCCN12 (centres undefined), the Stability [1] was “Unstable”, the Activity [2] was “Non-toxic” and the IC50 [3] was 57.6 µM.

For COc1ccc(C2NC(=S)N3CCCCN23)cc1 (centres undefined), the Stability [1] was “Unstable”, the inhibition [4] was “Active” and the Activity [2] was “Non-toxic”.

For CC1NC(=S)N2CCCCN12 (centres undefined), the Stability [1] was “Unstable”, the Activity [2] was “Non-toxic” and the inhibition [5] was “inactive”.

With O=[N+]([O-])c1cccc(C2NC(=S)N3CCCCN23)c1 (centres undefined) the Stability [1] was “Unstable”, the Activity [2] was “Non-toxic” and the IC50 [3] was 16.2 µM.
